In ChEMBL document CHEMBL1156077, “Piperazinyl-glutamate-pyrimidines as potent P2Y12 antagonists for inhibition of platelet aggregation” (Bioorg Med Chem Lett, 2009):

Columns and labels:
[1] = Selectivity for human P2Y12 receptor over P2Y13
CYP2D6 = CYP2D6 (Homo sapiens, UniProt P10635); assay: Inhibition of CYP2D6 at 3 uM after 30 mins; format: ADME
In short: (§1)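 Each CYP isoform assayed separately at a single 3 µM compound concentration in duplicate, with at least one isoform-specific positive control inhibitor. Incubation 30 min at 37 °C; end-point measurement gives percent inhibition.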

[2] = Selectivity for human P2Y12 receptor over P2Y1
CYP2C9 = CYP2C9 (Homo sapiens, UniProt P11712); assay: Inhibition of CYP2C9 at 3 uM after 30 mins; format: ADME; in short: as §1
Sequence of CYP2C9 (P11712 whole entry): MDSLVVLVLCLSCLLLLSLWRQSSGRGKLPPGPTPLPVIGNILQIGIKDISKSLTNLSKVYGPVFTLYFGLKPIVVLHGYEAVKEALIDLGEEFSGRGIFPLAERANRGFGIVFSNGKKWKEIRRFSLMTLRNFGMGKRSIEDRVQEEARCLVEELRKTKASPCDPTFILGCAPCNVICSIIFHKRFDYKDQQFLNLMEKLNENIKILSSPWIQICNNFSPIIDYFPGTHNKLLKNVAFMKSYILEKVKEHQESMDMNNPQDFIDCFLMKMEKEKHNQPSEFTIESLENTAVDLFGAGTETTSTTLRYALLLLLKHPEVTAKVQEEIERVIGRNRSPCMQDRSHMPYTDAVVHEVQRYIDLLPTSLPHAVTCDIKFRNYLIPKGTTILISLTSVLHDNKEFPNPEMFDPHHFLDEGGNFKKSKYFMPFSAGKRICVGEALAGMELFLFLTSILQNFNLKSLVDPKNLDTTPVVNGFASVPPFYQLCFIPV

[3] = Oral bioavailability in Sprague-Dawley rat at 5 mg/kg; format: ADME, organism-based; conditions: in vivo
CYP1A2 = target: T1, CYP1A2 (Homo sapiens, UniProt P05177); assay: Inhibition of CYP1A2 at 3 uM after 30 mins; format: ADME; in short: as §1
T1 sequence (P05177 whole entry): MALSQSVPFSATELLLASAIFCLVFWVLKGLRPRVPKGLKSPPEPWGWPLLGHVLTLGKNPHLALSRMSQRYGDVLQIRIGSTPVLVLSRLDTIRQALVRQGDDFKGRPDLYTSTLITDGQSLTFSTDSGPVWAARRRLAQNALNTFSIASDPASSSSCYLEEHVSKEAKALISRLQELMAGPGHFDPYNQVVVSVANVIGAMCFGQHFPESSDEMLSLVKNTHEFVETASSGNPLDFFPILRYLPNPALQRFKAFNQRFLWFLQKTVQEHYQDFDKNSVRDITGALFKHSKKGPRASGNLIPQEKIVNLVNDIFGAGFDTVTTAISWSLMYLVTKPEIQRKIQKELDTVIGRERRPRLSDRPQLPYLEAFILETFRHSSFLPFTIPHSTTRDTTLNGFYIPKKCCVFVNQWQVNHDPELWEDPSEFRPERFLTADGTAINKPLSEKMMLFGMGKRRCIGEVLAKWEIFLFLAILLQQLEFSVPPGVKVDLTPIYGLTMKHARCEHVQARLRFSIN

[4] = Volume of distribution at steady state in Sprague-Dawley rat at 2 mg/kg, iv and 5 mg/kg, po; format: ADME, organism-based; conditions: in vivo, read-out: Vdss
P2Y purinoceptor 12 [5] = target: T2, P2Y purinoceptor 12 (Homo sapiens, UniProt Q9H244); assay: Ratio of compound IC50 to thienopyrimidine IC50 for P2Y12 receptor in human platelet rich plasma assessed as inhibition of ADP-induced platelet aggregation by light transmission aggregometry
T2 sequence (Q9H244 whole entry): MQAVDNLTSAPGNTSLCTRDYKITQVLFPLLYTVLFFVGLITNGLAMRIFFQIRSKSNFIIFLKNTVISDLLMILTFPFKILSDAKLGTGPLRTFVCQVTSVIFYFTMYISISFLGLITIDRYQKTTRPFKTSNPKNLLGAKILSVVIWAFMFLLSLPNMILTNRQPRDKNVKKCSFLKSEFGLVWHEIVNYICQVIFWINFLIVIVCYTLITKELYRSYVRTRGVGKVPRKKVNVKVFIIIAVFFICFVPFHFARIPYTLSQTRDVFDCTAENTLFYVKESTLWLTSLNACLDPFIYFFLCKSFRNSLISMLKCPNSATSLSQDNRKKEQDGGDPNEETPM
In short: (§2)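 Human platelet-rich plasma was pre-incubated 5 min at 37 °C with compound across seven concentrations (10 down to 0.156). Aggregation was started with ADP (20, final) and followed by light transmission at 626 nm for 15 min at 37 °C. Duplicate concentration-response data were read at the 15-min end-point. IC50 was divided by the IC50 of the thienopyrimidine reference run on the same plate.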

CYP3A4 = CYP3A4 (Homo sapiens, UniProt P08684); assay: Inhibition of CYP3A4 at 3 uM after 30 mins; format: ADME; in short: as §1
Sequence of CYP3A4 (P08684 whole entry): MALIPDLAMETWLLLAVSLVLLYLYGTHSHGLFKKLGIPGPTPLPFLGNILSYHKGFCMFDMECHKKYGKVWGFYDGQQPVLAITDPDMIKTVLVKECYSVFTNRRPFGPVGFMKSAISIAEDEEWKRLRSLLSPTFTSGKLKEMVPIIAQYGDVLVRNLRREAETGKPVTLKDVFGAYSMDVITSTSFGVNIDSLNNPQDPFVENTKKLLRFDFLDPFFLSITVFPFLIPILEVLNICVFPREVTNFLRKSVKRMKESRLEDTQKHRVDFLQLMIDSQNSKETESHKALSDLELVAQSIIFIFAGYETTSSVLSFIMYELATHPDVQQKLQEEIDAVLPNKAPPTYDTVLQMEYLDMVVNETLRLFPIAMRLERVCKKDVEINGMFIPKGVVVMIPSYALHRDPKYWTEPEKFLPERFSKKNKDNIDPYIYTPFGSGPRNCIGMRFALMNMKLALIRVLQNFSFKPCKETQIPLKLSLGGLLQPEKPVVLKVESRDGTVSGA

P2Y purinoceptor 12 [6] = target: T2, P2Y purinoceptor 12; assay: Ratio of compound IC50 to AZD-6140 IC50 for P2Y12 receptor in human platelet rich plasma assessed as inhibition of ADP-induced platelet aggregation by light transmission aggregometry
In short: as §2, with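 “AZD-6140” for “the thienopyrimidine reference”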

hERG (KCNH2) = hERG (KCNH2) (Homo sapiens, UniProt Q12809); assay: Displacement of Cy3B-tagged N-desmethyl dofetilide from human ERG expressed in HEK cells at 10 uM after 120 mins; format: cell-based, HEK293; conditions: HEK cells that express human ERG, probe Cy3B-tagged N-desmethyl dofetilide
Sequence of hERG (KCNH2) (Q12809 whole entry): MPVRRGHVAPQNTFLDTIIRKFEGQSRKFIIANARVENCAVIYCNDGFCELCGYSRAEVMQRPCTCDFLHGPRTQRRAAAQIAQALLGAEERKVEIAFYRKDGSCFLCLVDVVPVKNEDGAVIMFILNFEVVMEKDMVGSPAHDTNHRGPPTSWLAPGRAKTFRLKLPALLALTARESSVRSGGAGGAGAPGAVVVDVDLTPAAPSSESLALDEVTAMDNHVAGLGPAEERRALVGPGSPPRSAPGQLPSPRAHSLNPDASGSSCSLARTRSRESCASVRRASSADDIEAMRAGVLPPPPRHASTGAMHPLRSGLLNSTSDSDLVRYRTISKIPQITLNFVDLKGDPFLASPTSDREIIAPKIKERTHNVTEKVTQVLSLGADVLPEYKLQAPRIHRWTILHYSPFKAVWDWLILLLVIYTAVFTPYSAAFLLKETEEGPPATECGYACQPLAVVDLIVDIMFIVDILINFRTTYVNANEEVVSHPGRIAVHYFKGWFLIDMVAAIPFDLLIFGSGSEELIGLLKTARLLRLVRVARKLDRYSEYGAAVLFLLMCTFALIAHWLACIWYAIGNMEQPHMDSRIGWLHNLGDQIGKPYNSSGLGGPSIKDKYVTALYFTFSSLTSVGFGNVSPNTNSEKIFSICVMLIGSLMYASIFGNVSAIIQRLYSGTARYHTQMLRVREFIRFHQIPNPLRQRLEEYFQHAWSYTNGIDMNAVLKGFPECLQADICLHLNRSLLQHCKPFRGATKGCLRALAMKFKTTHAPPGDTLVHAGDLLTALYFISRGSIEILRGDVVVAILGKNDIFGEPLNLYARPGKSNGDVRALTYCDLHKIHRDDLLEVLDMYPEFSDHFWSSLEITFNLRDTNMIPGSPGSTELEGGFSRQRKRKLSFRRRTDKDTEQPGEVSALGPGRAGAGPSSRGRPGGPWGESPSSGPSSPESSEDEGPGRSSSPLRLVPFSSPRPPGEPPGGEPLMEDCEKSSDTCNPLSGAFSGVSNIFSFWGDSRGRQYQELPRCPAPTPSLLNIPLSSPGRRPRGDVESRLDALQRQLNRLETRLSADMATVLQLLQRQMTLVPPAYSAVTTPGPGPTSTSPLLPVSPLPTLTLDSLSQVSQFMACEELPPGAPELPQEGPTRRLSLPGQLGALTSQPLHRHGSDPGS
In short: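 Fluorescence polarization competition assay with HEK-hERG membrane homogenates and Cy3B-tagged N-desmethyl dofetilide tracer. Compound tested at a single 10 µM concentration, 120 min incubation, end-point read for percent inhibition.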

[7] = Effective half life in Sprague-Dawley rat at 2 mg/kg, iv and 5 mg/kg, po; format: ADME, organism-based; conditions: in vivo
[8] = Clearance in Sprague-Dawley rat at 2 mg/kg, iv and 5 mg/kg, po; format: ADME, organism-based; conditions: in vivo
Liver microsomes [9] = assay: Metabolic stability in human liver microsomes assessed as compound remaining; format: ADME, Microsome
In short: (§3)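 Compounds incubated 30 min with human or rat liver microsomes; percent of parent compound remaining measured.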

Liver microsomes [10] = assay: Metabolic stability in rat liver microsomes assessed as compound remaining; format: ADME, Microsome; in short: as §3
P2Y purinoceptor 12 [11] = target: T2, P2Y purinoceptor 12; assay: Binding affinity at human recombinant P2Y12 receptor expressed in CHO cells by radioligand binding assay; format: cell-based
In short: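 Washed membranes from CHO cells transfected with synthetic human P2Y12 gene. Compounds as 7-point threefold dilutions, triplicate, 1 h at room temperature. Nonspecific binding defined with 300 nM 2-MeSADP. Filtered, washed with ice-cold Tris pH 7.4. Single-site fit; IC50 converted to Ki by Cheng–Prusoff, geometric mean of n≥2.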

Sequence of CYP2D6 (P10635 whole entry, canonical isoform): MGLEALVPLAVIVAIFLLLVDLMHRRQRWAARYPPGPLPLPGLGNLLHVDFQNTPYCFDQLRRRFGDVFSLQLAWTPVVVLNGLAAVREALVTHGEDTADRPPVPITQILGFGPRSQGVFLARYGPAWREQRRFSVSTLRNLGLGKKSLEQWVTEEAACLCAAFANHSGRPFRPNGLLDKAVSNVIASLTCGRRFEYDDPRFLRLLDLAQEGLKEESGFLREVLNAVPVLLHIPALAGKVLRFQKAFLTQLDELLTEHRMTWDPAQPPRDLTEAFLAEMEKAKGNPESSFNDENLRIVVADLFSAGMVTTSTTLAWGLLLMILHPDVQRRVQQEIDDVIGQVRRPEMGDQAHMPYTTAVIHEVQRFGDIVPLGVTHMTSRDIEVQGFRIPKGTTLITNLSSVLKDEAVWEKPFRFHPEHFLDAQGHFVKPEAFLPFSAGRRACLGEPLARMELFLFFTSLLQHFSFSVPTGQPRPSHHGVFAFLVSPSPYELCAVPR

| Structure (SMILES) | fold change (FC) [1] | inhibition at 0.5 h, 3 µM (CYP2D6) [%] | fold change (FC) [2] | inhibition at 0.5 h, 3 µM (CYP2C9) [%] | bioavailability [3] [%] | inhibition at 0.5 h, 3 µM (CYP1A2) [%] | Vd [4] [L/kg] | Ratio IC50 (P2Y purinoceptor 12 [5]) | inhibition at 0.5 h, 3 µM (CYP3A4) [%] | Ratio IC50 (P2Y purinoceptor 12 [6]) | half-life [7] [min] | clearance [8] [mL/min/kg] | Stability (Liver microsomes [9]) [%] | Stability (Liver microsomes [10]) [%] | Ki (P2Y purinoceptor 12 [11]) [nM] | inhibition at 2 h, 10 µM (hERG (KCNH2)) [%] |
| --- | --- | --- | --- | --- | --- | --- | --- | --- | --- | --- | --- | --- | --- | --- | --- | --- |
| CCCCCOC(=O)N1CCN(C(=O)[C@H](CCC(=O)O)NC(=O)c2nc(-c3ccccc3)cc(N3CCC(CN)CC3)n2)CC1 | > 340 | < 25 | > 340 | < 25 | 1 | < 25 | 0.28 | 0.2 | < 25 | 1.2 | 12 | 16 | > 80 | > 80 | 9.4 | < 25 |
| CCCCCOC(=O)N1CCN(C(=O)[C@H](CCC(=O)O)NC(=O)c2nc(-c3ccccc3)cc(N3CCC(COC)CC3)n2)CC1 | > 340 | < 25 | > 340 | < 25 | 6 | < 25 | 0.15 | 1.4 | < 25 | 9.5 | 18 | 6 | > 80 | > 80 | 12 | < 25 |
| CCCCCOC(=O)N1CCN(C(=O)[C@H](CCC(=O)O)NC(=O)c2cc(N3CCC(N4CCCC4)CC3)nc(-c3ccccc3)n2)CC1 | > 340 | < 25 | > 340 | < 25 |  | < 25 |  | 0.1 | < 25 | 0.4 |  |  | > 80 | > 80 | 1.5 | < 25 |
| CCCCCOC(=O)N1CCN(C(=O)[C@H](CCC(=O)O)NC(=O)c2cc(N3CCC(OCCO)CC3)nc(-c3ccccc3)n2)CC1 | > 340 | < 25 | > 340 | < 25 |  | < 25 | 0.8 | 0.4 | < 25 | 0.9 | 30 | 18 | > 80 | > 80 | 0.71 | < 25 |
| CCCCCOC(=O)N1CCN(C(=O)[C@H](CCC(=O)O)NC(=O)c2cc(N3CCC(CN)CC3)nc(-c3ccccc3)n2)CC1 | > 340 | < 25 | > 340 | < 25 | 1 | < 25 | 4.9 | 0.1 | < 25 | 0.6 | 102 | 33 | > 80 | > 80 | 3 | < 25 |
| CCCCCOC(=O)N1CCN(C(=O)[C@H](CCC(=O)O)NC(=O)c2cc(N3CCC(C(N)=O)CC3)nc(-c3ccccc3)n2)CC1 | > 340 | < 25 | > 340 | < 25 |  | < 25 | 2.4 | 0.1 | < 25 | 0.7 | 24 | 68 | > 80 | > 80 | 2 | < 25 |
| CCCCOC(=O)N1CCN(C(=O)[C@H](CCC(=O)O)NC(=O)c2cc(OCC3CCNCC3)nc(-c3ccccc3)n2)CC1 | > 340 |  | > 340 |  |  |  |  | 0.3 |  | 1 |  |  |  |  | 16 |  |
| CCCCCOC(=O)N1CCN(C(=O)[C@H](CCC(=O)O)NC(=O)c2nc(OCC3CCN(C)CC3)cc(-c3ccccc3)n2)CC1 | > 340 |  | > 340 |  |  |  |  | 0.8 |  | 4.4 |  |  |  |  | 12 |  |
| CCCCCOC(=O)N1CCN(C(=O)[C@H](CCC(=O)O)NC(=O)c2nc(-c3ccccc3)cc(N3CCC(OCCOC)CC3)n2)CC1 | > 340 |  | > 340 |  |  |  |  | 1.2 |  | 5.3 |  |  |  |  | 7.1 |  |
| CCCCCOC(=O)N1CCN(C(=O)[C@H](CCC(=O)O)NC(=O)c2nc(OCC3CCNCC3)cc(-c3ccccc3)n2)CC1 | > 340 |  | > 340 |  |  |  |  | 1.7 |  | 8.5 |  |  |  |  | 31 |  |
| CCCCCOC(=O)N1CCN(C(=O)[C@H](CCC(=O)O)NC(=O)c2cc(OCC3CCNCC3)nc(-c3ccccc3)n2)CC1 | > 340 |  | > 340 |  |  |  |  | 0.3 |  | 1.7 |  |  |  |  | 2.2 |  |
| CCCCCOC(=O)N1CCN(C(=O)[C@H](CCC(=O)O)NC(=O)c2nc(-c3ccccc3)cc(N3CCC(N)CC3)n2)CC1 | > 340 |  | > 340 |  |  |  |  | 0.6 |  | 3.1 |  |  |  |  | 8.4 |  |
| CCCCCOC(=O)N1CCN(C(=O)[C@H](CCC(=O)O)NC(=O)c2nc(-c3ccccc3)cc(N3CCC(CNC)CC3)n2)CC1 | > 340 |  | > 340 |  |  |  |  | 0.4 |  | 1 |  |  |  |  | 11 |  |
| CCCCCOC(=O)N1CCN(C(=O)[C@H](CCC(=O)O)NC(=O)c2cc(N3CCC(CCOC)CC3)nc(-c3ccccc3)n2)CC1 | > 340 |  | > 340 |  |  |  |  | 1.3 |  | 5.4 |  |  |  |  | 10.2 |  |

Continued, in another order:

| fold change (FC) [1] | inhibition at 0.5 h, 3 µM (CYP2D6) [%] | fold change (FC) [2] | inhibition at 0.5 h, 3 µM (CYP2C9) [%] | bioavailability [3] [%] | inhibition at 0.5 h, 3 µM (CYP1A2) [%] | Vd [4] [L/kg] | Ratio IC50 (P2Y purinoceptor 12 [5]) | inhibition at 0.5 h, 3 µM (CYP3A4) [%] | Ratio IC50 (P2Y purinoceptor 12 [6]) | half-life [7] [min] | clearance [8] [mL/min/kg] | Stability (Liver microsomes [9]) [%] | Stability (Liver microsomes [10]) [%] | Ki (P2Y purinoceptor 12 [11]) [nM] | Structure (SMILES) | inhibition at 2 h, 10 µM (hERG (KCNH2)) [%] |
| --- | --- | --- | --- | --- | --- | --- | --- | --- | --- | --- | --- | --- | --- | --- | --- | --- |
| > 340 |  | > 340 |  |  |  |  | 0.2 |  | 1.1 |  |  |  |  | 0.92 | CCCCCOC(=O)N1CCN(C(=O)[C@H](CCC(=O)O)NC(=O)c2cc(N3CCC(CC(=O)N4CCC4)CC3)nc(-c3ccccc3)n2)CC1 |  |
| > 340 |  | > 340 |  |  |  |  | 1.8 |  | 8.9 |  |  |  |  | 29 | CCCCCOC(=O)N1CCN(C(=O)[C@H](CCC(=O)O)NC(=O)c2nc(-c3ccccc3)cc(N3CCN(C(C)=O)CC3)n2)CC1 |  |
| > 340 |  | > 340 |  |  |  |  | 0.3 |  | 1.7 |  |  |  |  | 11 | CCCCOC(=O)N1CCN(C(=O)[C@H](CCC(=O)O)NC(=O)c2cc(OC3CCNCC3)nc(-c3ccccc3)n2)CC1 |  |
| > 340 |  | > 340 |  |  |  |  | 1.2 |  | 6.6 |  |  |  |  | 11 | CCCCCOC(=O)N1CCN(C(=O)[C@H](CCC(=O)O)NC(=O)c2nc(OCCCN3CCOCC3)cc(-c3ccccc3)n2)CC1 |  |
| > 340 |  | > 340 |  |  |  |  | 0.4 |  | 1.7 |  |  |  |  | 4.2 | CCCCCOC(=O)N1CCN(C(=O)[C@H](CCC(=O)O)NC(=O)c2nc(-c3ccccc3)cc(N3CCC(CCN4CCCC4)CC3)n2)CC1 |  |
| > 340 |  | > 340 |  |  |  |  | 0.8 |  | 3.9 |  |  |  |  | 5.9 | CCCCCOC(=O)N1CCN(C(=O)[C@H](CCC(=O)O)NC(=O)c2nc(-c3ccccc3)cc(N3CCC(N4CCOCC4)CC3)n2)CC1 |  |
